According to PMC7049346 (Haematologica, 2019):

Columns and labels:
[1] = biological target: PDE1B (Homo sapiens, UniProt Q01064); assay: PDE enzyme inhibition, radiometric assay; format: biochemical
In short: (§1)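 Recombinant human PDE enzymes (33 in the panel) were incubated in vitro with increasing concentrations of the test compound. Enzyme activity was measured radiometrically and IC50 values derived.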

[2] = biological target: PDE4A4 (Homo sapiens, UniProt P27815); assay: PDE enzyme inhibition, radiometric assay; format: biochemical
Chain of PDE4A4 (P27815 whole entry): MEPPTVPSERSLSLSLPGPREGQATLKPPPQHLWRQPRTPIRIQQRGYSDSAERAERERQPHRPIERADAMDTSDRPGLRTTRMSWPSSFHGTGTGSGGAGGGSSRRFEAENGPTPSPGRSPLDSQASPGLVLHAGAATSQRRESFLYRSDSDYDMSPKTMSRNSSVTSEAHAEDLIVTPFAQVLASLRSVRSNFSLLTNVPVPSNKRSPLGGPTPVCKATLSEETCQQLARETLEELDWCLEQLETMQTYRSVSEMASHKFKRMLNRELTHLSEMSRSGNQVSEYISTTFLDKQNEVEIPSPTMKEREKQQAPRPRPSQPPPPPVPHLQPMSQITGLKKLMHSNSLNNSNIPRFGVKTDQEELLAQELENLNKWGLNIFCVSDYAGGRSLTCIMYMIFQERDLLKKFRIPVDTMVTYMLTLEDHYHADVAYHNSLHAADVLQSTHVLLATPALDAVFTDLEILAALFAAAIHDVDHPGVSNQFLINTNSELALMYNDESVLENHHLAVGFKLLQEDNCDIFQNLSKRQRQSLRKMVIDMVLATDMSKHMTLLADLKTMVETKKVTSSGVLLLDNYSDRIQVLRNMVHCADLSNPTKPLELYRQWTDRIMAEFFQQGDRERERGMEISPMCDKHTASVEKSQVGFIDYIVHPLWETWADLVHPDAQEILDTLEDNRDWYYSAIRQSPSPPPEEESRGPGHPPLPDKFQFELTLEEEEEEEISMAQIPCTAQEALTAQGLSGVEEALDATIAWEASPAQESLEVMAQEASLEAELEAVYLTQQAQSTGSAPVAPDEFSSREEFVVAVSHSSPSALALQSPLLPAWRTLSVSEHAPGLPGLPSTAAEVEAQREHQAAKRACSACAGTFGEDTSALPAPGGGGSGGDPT
In short: as §1

[3] = biological target: PDE4B1 (Homo sapiens, UniProt Q07343); assay: PDE enzyme inhibition, radiometric assay; format: biochemical
Chain of PDE4B1 (Q07343 whole entry): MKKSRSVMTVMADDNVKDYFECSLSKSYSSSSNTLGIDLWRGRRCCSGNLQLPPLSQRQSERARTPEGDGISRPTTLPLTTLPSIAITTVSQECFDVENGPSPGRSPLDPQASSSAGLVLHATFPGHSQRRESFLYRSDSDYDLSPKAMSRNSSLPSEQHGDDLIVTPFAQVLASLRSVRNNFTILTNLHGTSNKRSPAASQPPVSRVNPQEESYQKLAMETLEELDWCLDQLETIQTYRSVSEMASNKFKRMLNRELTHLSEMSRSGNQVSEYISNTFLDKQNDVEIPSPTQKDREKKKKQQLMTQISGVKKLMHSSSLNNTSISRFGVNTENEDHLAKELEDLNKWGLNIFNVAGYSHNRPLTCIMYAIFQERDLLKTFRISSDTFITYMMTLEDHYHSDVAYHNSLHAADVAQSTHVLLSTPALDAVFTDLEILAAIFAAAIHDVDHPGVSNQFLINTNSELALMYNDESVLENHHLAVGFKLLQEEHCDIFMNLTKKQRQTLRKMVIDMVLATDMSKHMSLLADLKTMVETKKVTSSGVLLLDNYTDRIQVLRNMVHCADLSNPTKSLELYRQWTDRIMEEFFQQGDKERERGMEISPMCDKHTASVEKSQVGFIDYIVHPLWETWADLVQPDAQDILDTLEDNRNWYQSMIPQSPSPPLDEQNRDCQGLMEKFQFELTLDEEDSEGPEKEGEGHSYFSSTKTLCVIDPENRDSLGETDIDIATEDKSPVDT
In short: as §1

[4] = biological target: PDE4D1 (Homo sapiens, UniProt Q08499); assay: PDE enzyme inhibition, radiometric assay; format: biochemical
Chain of PDE4D1 (Q08499 1-584 isoform Q08499-4): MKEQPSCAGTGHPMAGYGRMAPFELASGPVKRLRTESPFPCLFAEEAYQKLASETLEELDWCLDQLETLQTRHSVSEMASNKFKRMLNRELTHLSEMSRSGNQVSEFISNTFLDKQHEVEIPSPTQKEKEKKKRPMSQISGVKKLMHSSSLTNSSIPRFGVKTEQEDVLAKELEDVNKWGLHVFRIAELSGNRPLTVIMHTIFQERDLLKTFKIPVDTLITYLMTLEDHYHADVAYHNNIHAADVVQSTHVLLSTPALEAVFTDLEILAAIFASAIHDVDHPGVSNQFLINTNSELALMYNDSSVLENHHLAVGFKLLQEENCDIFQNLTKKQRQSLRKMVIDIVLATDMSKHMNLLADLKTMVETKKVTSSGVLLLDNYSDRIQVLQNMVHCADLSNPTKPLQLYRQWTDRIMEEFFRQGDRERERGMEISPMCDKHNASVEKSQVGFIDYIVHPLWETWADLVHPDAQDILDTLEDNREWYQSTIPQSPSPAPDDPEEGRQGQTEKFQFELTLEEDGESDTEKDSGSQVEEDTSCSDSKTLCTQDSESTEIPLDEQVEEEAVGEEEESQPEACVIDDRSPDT
In short: as §1

[5] = biological target: PDE5A2 (Homo sapiens, UniProt O76074); assay: PDE enzyme inhibition, radiometric assay; format: biochemical
In short: as §1

[6] = biological target: PDE6C (Homo sapiens, UniProt P51160); assay: PDE enzyme inhibition, radiometric assay; format: biochemical
Chain of PDE6C (P51160 whole entry): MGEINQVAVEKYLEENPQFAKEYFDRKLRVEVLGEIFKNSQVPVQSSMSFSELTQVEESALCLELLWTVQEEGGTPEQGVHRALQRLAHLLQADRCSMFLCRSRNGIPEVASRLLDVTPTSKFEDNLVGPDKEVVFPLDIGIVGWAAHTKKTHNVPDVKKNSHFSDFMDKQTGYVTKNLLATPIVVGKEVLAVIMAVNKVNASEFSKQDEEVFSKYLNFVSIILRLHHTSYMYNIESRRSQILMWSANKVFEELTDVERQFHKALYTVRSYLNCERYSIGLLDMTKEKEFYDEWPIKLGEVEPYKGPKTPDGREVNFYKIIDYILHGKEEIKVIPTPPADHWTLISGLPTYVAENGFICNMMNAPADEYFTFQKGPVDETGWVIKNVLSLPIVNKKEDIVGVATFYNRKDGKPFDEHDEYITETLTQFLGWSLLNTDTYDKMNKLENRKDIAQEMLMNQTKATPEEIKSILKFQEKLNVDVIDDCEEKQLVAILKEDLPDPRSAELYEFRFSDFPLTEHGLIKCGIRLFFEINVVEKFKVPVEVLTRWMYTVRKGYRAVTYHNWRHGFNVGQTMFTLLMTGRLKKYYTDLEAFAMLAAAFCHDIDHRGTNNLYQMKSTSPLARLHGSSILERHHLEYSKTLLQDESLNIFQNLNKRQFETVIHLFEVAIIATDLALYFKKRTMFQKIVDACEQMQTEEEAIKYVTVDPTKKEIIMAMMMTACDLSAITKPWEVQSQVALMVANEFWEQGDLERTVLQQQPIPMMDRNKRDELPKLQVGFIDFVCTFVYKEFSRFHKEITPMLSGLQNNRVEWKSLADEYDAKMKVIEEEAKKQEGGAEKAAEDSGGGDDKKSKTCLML
In short: as §1

[7] = test system: K562 cells; assay: Cytotoxicity in K562 cells; format: cell-based, human; conditions: end of 72-h culture
In short: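 Actively growing K562 cells were cultured for 72 h with increasing concentrations of the test compound. Terminal viability was scored by automated cell counting or trypan-blue exclusion, or by an ATP-based luminescence assay. Apoptosis was checked by Annexin V flow cytometry.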

[8] = test system: HbSS-Townes mice; assay: Townes SCD model, 30 days daily oral dosing; format: in vivo; conditions: 30 days
[9] = Brain and plasma exposure in mice; format: in vivo, C57Bl/6J mice

Chain of PDE1B (Q01064 whole entry): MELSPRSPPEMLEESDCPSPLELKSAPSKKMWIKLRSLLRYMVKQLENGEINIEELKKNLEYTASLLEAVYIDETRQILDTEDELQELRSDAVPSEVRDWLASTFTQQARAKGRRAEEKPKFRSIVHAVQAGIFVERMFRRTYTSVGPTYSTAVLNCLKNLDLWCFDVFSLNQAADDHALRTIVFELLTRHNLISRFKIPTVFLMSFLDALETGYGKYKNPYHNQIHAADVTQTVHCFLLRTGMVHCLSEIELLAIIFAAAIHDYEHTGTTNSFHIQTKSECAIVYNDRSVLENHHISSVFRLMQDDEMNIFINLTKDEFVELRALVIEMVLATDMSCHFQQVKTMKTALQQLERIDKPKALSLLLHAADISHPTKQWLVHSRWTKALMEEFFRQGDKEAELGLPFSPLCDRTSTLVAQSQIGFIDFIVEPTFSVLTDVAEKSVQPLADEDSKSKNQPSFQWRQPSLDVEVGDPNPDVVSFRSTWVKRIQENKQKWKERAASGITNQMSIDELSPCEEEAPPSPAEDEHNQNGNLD

C[C@@H]1CN(Cc2ncccn2)C[C@H]1c1cn2c(C3CCOCC3)ncc2c(=O)[nH]1 [IMR-687]
IC50 [1]: 8.48 µM
IC50 [2]: > 100 µM
IC50 [3]: > 100 µM
IC50 [4]: > 100 µM
IC50 [5]: 81.9 µM
IC50 [6]: > 100 µM
Cytotoxicity (cell counts) [7]: not observed
WBC lower than vehicle ([8]; 30 mg/kg): 36%
increase in Hb ([8]; 30 mg/kg): 1.5 g/dL
increase in hematocrit ([8]; 30 mg/kg): 10%
increase in mature RBC ([8]; 30 mg/kg): 27%
increase in plasma nitrite levels ([8]; 30 mg/kg): ~2.5 fold
reduction in reticulocyte counts ([8]; 30 mg/kg): 36%
reduction of MPO levels ([8]; 30 mg/kg): 2.3 fold
reduction of plasma bilirubin and LDH vs vehicle treated SS mice ([8]; 30 mg/kg): over 2 fold
reduction of plasma free Hb levels ([8]; 30 mg/kg): over 55%
lung MPO levels ([8]; 30 mg/kg, HbSS-Townes vehicle 3.1 mU/L, P<0.0001): 1.3 mU/L
reduction of lung arginase vs vehicle ([8]; 30 mg/kg, P<0.0001): 25%
plasma bilirubin ([8]; 30 mg/kg, P<0.01): 4.7 mg/dL
LDH activity ([8]; 30 mg/kg, P<0.05): 102 AU
plasma nitrite levels ([8]; 30 mg/kg, untreated SS mice 0.56 mg/mL, P<0.05): 1.39 mg/mL
WBC count ([8]; 30 mg/kg, vehicle 38.2×10^9/L, P<0.05): 2.41e+10 L⁻¹
decrease in sickled RBC vs vehicle ([8]; 30 mg/kg/day): 2 fold
increase in the percent of HbF+ F-cells vs vehicle ([8]; 30 mg/kg/day): greater than 3 fold
percent of HbF+ F-cells ([8]; 30 mg/kg/day, vehicle 8.4%): 27.3%
percent sickled RBC ([8]; 30 mg/kg/day, vehicle 56.3%): 24.4%
brain exposure levels lower than PF-04447943 ([9]; C57Bl/6J mice, 10 mg/kg/day for five days): 5 fold
Kp at 5 days ([9]; C57Bl/6J, mouse, brain/plasma, 10 mg/kg/day): 0.07
